Measurements collected from several papers.
Protocols differ between the studies behind these lines.
Target: Serine/threonine-protein kinase Nek6 (NEK6, Homo sapiens, UniProt Q9HC98)
Read-out: enzyme activity
Action: inhibitor

With `COc1cc(Nc2cnc(C#N)c(O[C@H](C)CN(C)C)n2)ncc1-c1cnn(C)c1` the remaining activity was 97% (radiometric; 1 µM).
With `Nc1nc(NC2CCCCC2)sc1C(=O)c1ccccc1` the remaining activity was 113% (10 µM).
For `Cc1[nH]c(/C=C2\C(=O)Nc3ccc(F)cc32)c(C)c1C(=O)N[C@H]1CCN(C(=O)N(C)C)C1`, the remaining activity was 126% (1 µM).
With `O=C(Nc1cnn(-c2csc(C(=O)NC3COC3)c2)c1)Nc1ccccc1Cl` the remaining activity was 99.6% (5 µM).
`COc1cc(Cl)c(C(=O)N[C@@H](CN[C@H]2CC[C@@H](N)CC2)Cc2ccc(C#N)cc2)cc1-c1ccc(CN[C@H](C)c2ccc(C)cc2)o1` gave a remaining activity of 111% (1 µM).
The remaining activity of `CC(C)(C)c1nc2c(s1)c1nc(N)ncc1c1ccc(NS(=O)(=O)c3c(F)cccc3F)c(F)c12` is reported as 96% (radiometric; 1 µM).
The remaining activity of `Cn1c(=O)n(-c2ccc(C(C)(C)C#N)cc2)c2c3cc(-c4cnc5ccccc5c4)ccc3ncc21` is reported as 95% (10 µM).
`Cc1ccc(C(=O)Nc2ccc(CN3CCN(C)CC3)c(C(F)(F)F)c2)cc1C#Cc1cnc2cccnn12` has a remaining activity of 100% (23.5 nM).
With `FC(F)c1nc2ccccc2n1-c1nc(N2CCOCC2)nc(N2CCOCC2)n1` the remaining activity was 83% (10 µM).
`CCN(CC)CCNC(=O)c1c(C)[nH]c(/C=C2\C(=O)Nc3ccc(F)cc32)c1C` has a remaining activity of 99% (0.1 µM).
For `Cc1ccc(Nc2nccc(N(C)c3ccc4c(C)n(C)nc4c3)n2)cc1S(N)(=O)=O`, the remaining activity was 96.1% (0.5 µM).
With `Nc1nc(Nc2ccccc2)sc1C(=O)c1c(F)cccc1F` the remaining activity was 97% (10 µM).
